Measurements taken from ChEMBL document CHEMBL3102766, “Thiodiketopiperazines from the marine-derived fungus Phoma sp. OUCMDZ-1847” (J Nat Prod, 2014).
pIC50: −log10 of the molar value. Activity calls are given as the source filed them. No cut-off for these calls is given here.

Tests used:
Format in all cases: functional, cell-based
MGC-803 = assay: Cytotoxicity against human MGC803 cells after 24 hrs by SRB assay; conditions: for pIC50: MGC-803, 24 h
How it was run: (§1)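 Cytotoxicity against the tumor cell lines was read out by the SRB method, with adriamycin run as the positive control.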

K562 = assay: Cytotoxicity against human K562 cells after 72 hrs by MTT assay; conditions: for pIC50: K562, 72 h
A549 = assay: Cytotoxicity against human A549 cells after 24 hrs by SRB assay; conditions: for pIC50: A549, 24 h; how it was run: as §1
HCT-116 = assay: Cytotoxicity against human HCT116 cells after 72 hrs by MTT assay; conditions: for pIC50: HCT-116, 72 h
HL-60 = assay: Cytotoxicity against human HL60 cells after 72 hrs by MTT assay; conditions: for pIC50: HL-60, 72 h

SMILES	Activity (MGC-803)	Activity (K562)	Activity (A549)	Activity (HCT-116)	Activity (HL-60)	pIC50 (MGC-803)	pIC50 (A549)	pIC50 (K562)	pIC50 (HCT-116)	pIC50 (HL-60)
CS[C@@]12CC3=CC=C[C@H](O)[C@H]3N1C(=O)/C(=C/c1ccccc1)NC2=O	inactive	inactive	inactive	inactive	inactive					
COc1cccc2c1C(=O)c1c(O)c3c(c(O)c1C2=O)C[C@@](O)(C(=O)CO)C[C@@H]3O[C@H]1C[C@H](N)[C@H](O)[C@H](C)O1 [DOXORUBICIN]						6.77	6.80			
CS[C@@]12C[C@@H]3C(=O)C=C[C@H](O)[C@H]3N1C(=O)[C@]1(SC)C[C@@H]3C(=O)C=C[C@H](O)[C@H]3N1C2=O						5.38	< 5.00	< 5.00	5.40	5.46
O=C1C=C[C@H](O)[C@@H]2[C@@H]1C[C@@]13SS[C@]4(C[C@@H]5C(=O)C=C[C@H](O)[C@H]5N4C1=O)C(=O)N23 [EPICORAZINE A]						5.57	5.64	5.82	6.48	7.30
O=C1N2[C@H]3[C@H](C[C@]24SS[C@]12C[C@H]1[C@@H]([C@@H](O)CC[C@@H]1O)N2C4=O)[C@@H](O)CC[C@@H]3O	inactive	inactive	inactive	inactive	inactive					
O=C1C=C[C@H](O)[C@@H]2[C@@H]1C[C@@]13SS[C@]4(C[C@H]5C(=O)C[C@H](O)[C@H](O)[C@H]5N4C1=O)C(=O)N23						5.47	< 5.00	< 5.00	5.15	5.46
CS[C@@]1(Cc2ccccc2)NC(=O)[C@]2(SC)CC3=CC=C[C@H](O)[C@H]3N2C1=O						5.07	< 5.00	< 5.00	< 5.00	< 5.00
O=C1C[C@@H]2SS[C@@]34C[C@@H]1[C@@H]([C@H]2O)N3C(=O)[C@@]12C[C@H]3C(=O)C[C@H](SS1)[C@H](O)[C@H]3N2C4=O	inactive	inactive	inactive	inactive	inactive					
O=C1C[C@H]2S[C@@]34C[C@@H]1[C@@H]([C@H]2O)N3C(=O)[C@@]12C[C@H]3C(=O)[C@@H](S1)[C@H](O)[C@H](O)[C@H]3N2C4=O	inactive	inactive	inactive	inactive	inactive					
O=C1C=C[C@H](O)[C@@H]2[C@@H]1C[C@@]13SS[C@]4(C[C@H]5C(=O)C=C[C@H](O)[C@H]5N4C1=O)C(=O)N23						5.28	< 5.00	5.34	< 5.00	5.80
O=C1C[C@@H]2SS[C@@]34C[C@@H]1[C@@H]([C@H]2O)N3C(=O)[C@@]12C[C@H]3C(=O)[C@H](S1)[C@H](O)[C@H](O)[C@H]3N2C4=O	inactive	inactive	inactive	inactive	inactive					
O=C1C[C@@H]2S[C@@]34C[C@@H]1[C@@H]([C@H]2O)N3C(=O)[C@@]12C[C@H]3C(=O)C[C@H](S1)[C@H](O)[C@H]3N2C4=O	inactive	inactive	inactive	inactive	inactive					
O=C1C[C@H]2SS[C@@]34C[C@@H]1[C@@H]([C@H]2O)N3C(=O)[C@@]12C[C@H]3C(=O)C[C@@H](S1)[C@H](O)[C@H]3N2C4=O	inactive	inactive	inactive	inactive	inactive					
O=C1C[C@H](O)[C@H](O)[C@@H]2[C@H]1C[C@@]13SS[C@]4(C[C@H]5C(=O)C[C@H](O)[C@H](O)[C@H]5N4C1=O)C(=O)N23	inactive	inactive	inactive	inactive	inactive					
